# Test results reported in ChEMBL document CHEMBL1629614, “Inhibition of methionyl-tRNA synthetase by REP8839 and effects of resistance mutations on enzyme activity” (Antimicrob Agents Chemother, 2009).
# B1: Methionine--tRNA ligase (Staphylococcus aureus subsp. aureus MW2), Q8NY00 L213W (protein)
# chain: MAKETFYITTPIYYPSGNLHIGHAYSTVAGDVIARYKRMQGYDVRYLTGTDEHGQKIQEKAQKAGKTEIEYLDEMIAGIKQLWAKLEISNDDFIRTTEERHKHVVEQVFERLLKQGDIYLGEYEGWYSVPDETYYTESQLVDPQYENGKIIGGKSPDSGHEVELVKEESYFFNISKYTDRLLEFYDQNPDFIQPPSRKNEMINNFIKPGLADWAVSRTSFNWGVHVPSNPKHVVYVWIDALVNYISALGYLSDDESLFNKYWPADIHLMAKEIVRFHSIIWPILLMALDLPLPKKVFAHGWILMKDGKMSKSKGNVVDPNILIDRYGLDATRYYLMRELPFGSDGVFTPEAFVERTNFDLANDLGNLVNRTISMVNKYFDGELPAYQGPLHELDEEMEAMALETVKSYTESMESLQFSVALSTVWKFISRTNKYIDETTPWVLAKDDSQKDMLGNVMAHLVENIRYAAVLLRPFLTHAPKEIFEQLNINNPQFMEFSSLEQYGVLTESIMVTGQPKPIFPRLDSEAEIAYIKESMQPPATEEEKEEIPSKPQIDIKDFDKVEIKAATIINAEHVKKSDKLLKIQVDLDSEQRQIVSGIAKFYTPDDIIGKKVAVVTNLKPAKLMGQKSEGMILSAEKDGVLTLVSLPSAIPNGAVIK
# B2: Methionine--tRNA ligase (Staphylococcus aureus subsp. aureus MW2), Q8NY00 A247E (protein)
# chain: MAKETFYITTPIYYPSGNLHIGHAYSTVAGDVIARYKRMQGYDVRYLTGTDEHGQKIQEKAQKAGKTEIEYLDEMIAGIKQLWAKLEISNDDFIRTTEERHKHVVEQVFERLLKQGDIYLGEYEGWYSVPDETYYTESQLVDPQYENGKIIGGKSPDSGHEVELVKEESYFFNISKYTDRLLEFYDQNPDFIQPPSRKNEMINNFIKPGLADLAVSRTSFNWGVHVPSNPKHVVYVWIDALVNYISELGYLSDDESLFNKYWPADIHLMAKEIVRFHSIIWPILLMALDLPLPKKVFAHGWILMKDGKMSKSKGNVVDPNILIDRYGLDATRYYLMRELPFGSDGVFTPEAFVERTNFDLANDLGNLVNRTISMVNKYFDGELPAYQGPLHELDEEMEAMALETVKSYTESMESLQFSVALSTVWKFISRTNKYIDETTPWVLAKDDSQKDMLGNVMAHLVENIRYAAVLLRPFLTHAPKEIFEQLNINNPQFMEFSSLEQYGVLTESIMVTGQPKPIFPRLDSEAEIAYIKESMQPPATEEEKEEIPSKPQIDIKDFDKVEIKAATIINAEHVKKSDKLLKIQVDLDSEQRQIVSGIAKFYTPDDIIGKKVAVVTNLKPAKLMGQKSEGMILSAEKDGVLTLVSLPSAIPNGAVIK
# B3: Methionine--tRNA ligase (Staphylococcus aureus subsp. aureus MW2), Q8NY00 I57N (protein)
# chain: MAKETFYITTPIYYPSGNLHIGHAYSTVAGDVIARYKRMQGYDVRYLTGTDEHGQKNQEKAQKAGKTEIEYLDEMIAGIKQLWAKLEISNDDFIRTTEERHKHVVEQVFERLLKQGDIYLGEYEGWYSVPDETYYTESQLVDPQYENGKIIGGKSPDSGHEVELVKEESYFFNISKYTDRLLEFYDQNPDFIQPPSRKNEMINNFIKPGLADLAVSRTSFNWGVHVPSNPKHVVYVWIDALVNYISALGYLSDDESLFNKYWPADIHLMAKEIVRFHSIIWPILLMALDLPLPKKVFAHGWILMKDGKMSKSKGNVVDPNILIDRYGLDATRYYLMRELPFGSDGVFTPEAFVERTNFDLANDLGNLVNRTISMVNKYFDGELPAYQGPLHELDEEMEAMALETVKSYTESMESLQFSVALSTVWKFISRTNKYIDETTPWVLAKDDSQKDMLGNVMAHLVENIRYAAVLLRPFLTHAPKEIFEQLNINNPQFMEFSSLEQYGVLTESIMVTGQPKPIFPRLDSEAEIAYIKESMQPPATEEEKEEIPSKPQIDIKDFDKVEIKAATIINAEHVKKSDKLLKIQVDLDSEQRQIVSGIAKFYTPDDIIGKKVAVVTNLKPAKLMGQKSEGMILSAEKDGVLTLVSLPSAIPNGAVIK
# B4: Methionine--tRNA ligase (Haemophilus influenzae (strain ATCC 51907 / DSM 11121 / KW20 / Rd)), P43828 (protein)
# chain: MTTQPRKILVTCALPYANGAIHLGHMLEHIQADIWVRFQRMRGNKIHFVCADDAHGTPIMLNADKLGITPEELIAKAKADHIRDFAGFNISFDNYHSTHSEENKQLTAEIYNKLKANGFIKSKVISQLFDPEKNMFLPDRFVKGTCPKCKAEDQYGDNCEVCASTYSPMDLINPRSAVSGTTPIVKESEHFFFDLPAFEGMLKEWTRSGSLQSEIANKMQEWFESDLQQWDISRDAPYFGFEIPGAKDKFFYVWLDAPIGYMASFKNLCNREGIDFNEFWAEGSDAELYHFIGKDIVYFHSLFWPAMLEGSGYRKPTNVFAHGYVTVDGAKMSKSRGTFIQASTYLNHIDPECLRYYYAAKLNDRIEDLDFNLEDFVQRVNTDIVNKLVNLASRNAGFIAKRFEGKLADKLEDKSLFAEFTAQAEQIAAYYESREYNKTIREIMALTDKANKYIDEKAPWVIAKEEGKEAELQAVCSMGIELFRVLMSYLKPVLPKLAERAETFLQAELRWDNIHQPLLGHTLAPFKALFSRLEKKQIDAVVEETKALFAAANKAAEKTEAKPTALSAVEPIAETITIDDFAKLDMRVAKVLKCEAVPESNKLLRFELDLGDHTRQVFSGIKAAYNKPEELEGRFVIMVANLAPRKMKFGVSEGMILSAGTGGSDLFLLSADSGVTAGMQVK
# B5: Methionine--tRNA ligase (Thermus thermophilus (strain HB8 / ATCC 27634 / DSM 579)), P23395 (protein)
# chain: MEKVFYVTTPIYYVNAEPHLGHAYTTVVADFLARWHRLDGYRTFFLTGTDEHGETVYRAAQAAGEDPKAFVDRVSGRFKRAWDLLGIAYDDFIRTTEERHKKVVQLVLKKVYEAGDIYYGEYEGLYCVSCERFYTEKELVEGLCPIHGRPVERRKEGNYFFRMEKYRPWLQEYIQENPDLIRPEGYRNEVLAMLAEPIGDLSISRPKSRVPWGIPLPWDENHVTYVWFDALLNYVSALDYPEGEAYRTFWPHAWHLIGKDILKPHAVFWPTMLKAAGIPMYRHLNVGGFLLGPDGRKMSKTLGNVVDPFALLEKYGRDALRYYLLREIPYGQDTPVSEEALRTRYEADLADDLGNLVQRTRAMLFRFAEGRIPEPVAGEELAEGTGLAGRLRPLVRELKFHVALEEAMAYVKALNRYINEKKPWELFKKEPEEARAVLYRVVEGLRIASILLTPAMPDKMAELRRALGLKEEVRLEEAERWGLAEPRPIPEEAPVLFPKKEAKVEAKPKEEAWIGIEDFAKVELRVAEVLAAEKHPNADRLLVLRLSLGNEERTVVSGIAKWYRPEELVGKKVVLVANLKPAKLRGIESQGMILAAQEGEALALVTVEGEVPPGAVVK
# Assays:
# [1] = compound: C=C(F)c1sc(CNCCCNc2cc(=O)c3ccccc3[nH]2)c(C)c1Br; assay: Activity of streptococcus aureus MetRS L213W mutant by scintillation proximity assay in presence of tRNA; details: Staphylococcus aureus
# [2] = compound: C=C(F)c1sc(CNCCCNc2cc(=O)c3ccccc3[nH]2)c(C)c1Br; assay: Ratio of Kcat to Km for Staphylococcus aureus MetRS L213W mutant in presence of methionine
# How it was run: (§1)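 Purified recombinant S. aureus MetRS (30 nM) was assayed by ATP:PPi exchange at 30°C in Tris pH 8.0 with Mg acetate, KCl and DTT. [32P]PPi was matched to ATP, and ATP or methionine was varied. Time points from 1 to 10 min were quenched with EDTA, separated by PEI-cellulose TLC and read by phosphorimager. Initial rates were fitted to Michaelis-Menten.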
# [3] = compound: C=C(F)c1sc(CNCCCNc2cc(=O)c3ccccc3[nH]2)c(C)c1Br; assay: Ratio of Kcat to Km for Staphylococcus aureus MetRS L213W mutant in presence of tRNA
# How it was run: (§2)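 Purified recombinant S. aureus MetRS was assayed by tRNA aminoacylation at 30°C for 1 to 7.5 min to obtain initial rates. Buffer was Tris pH 8.0 with Mg acetate, 2.5 mM ATP, KCl, DTT, BSA, [3H]methionine and crude E. coli tRNA. Reactions were EDTA-stopped, and charged tRNA was read by scintillation proximity with polylysine beads at pH 2.0.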
# [4] = compound: C=C(F)c1sc(CNCCCNc2cc(=O)c3ccccc3[nH]2)c(C)c1Br; assay: Activity of Staphylococcus aureus MetRS L213W mutant by ATP:PPi exchange assay in presence of methionine
# How it was run: (§3)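 Purified S. aureus MetRS (wild type or mutant; E. coli-expressed, ammonium sulfate cut, anion exchange) at 30 nM. ATP:PPi exchange at 30°C in 100 mM Tris-HCl pH 8.0, 5–10 mM Mg acetate, 80 mM KCl, 2.5 mM DTT, [32P]PPi plus cold PPi equal to ATP. Quenched with EDTA over 1–10 min, PEI-cellulose TLC, phosphorimager. Initial velocities versus varied ATP or methionine fit to Michaelis-Menten.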
# [5] = compound: C=C(F)c1sc(CNCCCNc2cc(=O)c3ccccc3[nH]2)c(C)c1Br; assay: Ratio of Kcat to Km for Staphylococcus aureus MetRS L213W mutant in presence of ATP; how it was run: as §1
# [6] = compound: C=C(F)c1sc(CNCCCNc2cc(=O)c3ccccc3[nH]2)c(C)c1Br; assay: Activity of Staphylococcus aureus MetRS L213W mutant by ATP:PPi exchange assay in presence of ATP; how it was run: as §3
# [7] = compound: C=C(F)c1sc(CNCCCNc2cc(=O)c3ccccc3[nH]2)c(C)c1Br; assay: Ratio of Kcat to Km for Staphylococcus aureus MetRS A247E mutant in presence of methionine; how it was run: as §1
# [8] = compound: C=C(F)c1sc(CNCCCNc2cc(=O)c3ccccc3[nH]2)c(C)c1Br; assay: Activity of Staphylococcus aureus MetRS A247E mutant by ATP:PPi exchange assay in presence of methionine; how it was run: as §3
# [9] = compound: C=C(F)c1sc(CNCCCNc2cc(=O)c3ccccc3[nH]2)c(C)c1Br; assay: Ratio of Kcat to Km for Staphylococcus aureus MetRS A247E mutant in presence of ATP; how it was run: as §1
# [10] = compound: C=C(F)c1sc(CNCCCNc2cc(=O)c3ccccc3[nH]2)c(C)c1Br; assay: Ratio of Kcat to Km for Staphylococcus aureus MetRS A247E mutant in presence of tRNA; how it was run: as §2
# [11] = compound: C=C(F)c1sc(CNCCCNc2cc(=O)c3ccccc3[nH]2)c(C)c1Br; assay: Activity of Staphylococcus aureus MetRS A247E mutant by ATP:PPi exchange assay in presence of ATP; how it was run: as §3
# [12] = compound: C=C(F)c1sc(CNCCCNc2cc(=O)c3ccccc3[nH]2)c(C)c1Br; assay: Activity of streptococcus aureus MetRS A247E mutant by scintillation proximity assay in presence of tRNA; details: Staphylococcus aureus
# [13] = compound: C=C(F)c1sc(CNCCCNc2cc(=O)c3ccccc3[nH]2)c(C)c1Br; assay: Ratio of Kcat to Km for Staphylococcus aureus MetRS I57N mutant in presence of ATP; how it was run: as §1
# [14] = compound: C=C(F)c1sc(CNCCCNc2cc(=O)c3ccccc3[nH]2)c(C)c1Br; assay: Activity of Staphylococcus aureus MetRS I57N mutant by ATP:PPi exchange assay in presence of methionine; how it was run: as §3
# [15] = compound: C=C(F)c1sc(CNCCCNc2cc(=O)c3ccccc3[nH]2)c(C)c1Br; assay: Ratio of Kcat to Km for Staphylococcus aureus MetRS I57N mutant in presence of methionine; how it was run: as §1
# [16] = compound: C=C(F)c1sc(CNCCCNc2cc(=O)c3ccccc3[nH]2)c(C)c1Br; assay: Activity of streptococcus aureus MetRS I57N mutant by scintillation proximity assay in presence of tRNA; details: Staphylococcus aureus
# [17] = compound: C=C(F)c1sc(CNCCCNc2cc(=O)c3ccccc3[nH]2)c(C)c1Br; assay: Ratio of Kcat to Km for Staphylococcus aureus MetRS I57N mutant in presence of tRNA; how it was run: as §2
# [18] = compound: C=C(F)c1sc(CNCCCNc2cc(=O)c3ccccc3[nH]2)c(C)c1Br; assay: Activity of Staphylococcus aureus MetRS I57N mutant by ATP:PPi exchange assay in presence of ATP; how it was run: as §3
# [19] = compound: C=C(F)c1sc(CNCCCNc2cc(=O)c3ccccc3[nH]2)c(C)c1Br; assay: Activity of Haemophilus influenzae MetRS by ATP:PPi exchange assay in presence of ATP
# [20] = compound: C=C(F)c1sc(CNCCCNc2cc(=O)c3ccccc3[nH]2)c(C)c1Br; assay: Activity of Haemophilus influenzae MetRS by ATP:PPi exchange assay in presence of methionine
# [21] = compound: C=C(F)c1sc(CNCCCNc2cc(=O)c3ccccc3[nH]2)c(C)c1Br; assay: Activity of Thermus thermophilus HB8 MetRS by ATP:PPi exchange assay in presence of methionine
# [22] = compound: C=C(F)c1sc(CNCCCNc2cc(=O)c3ccccc3[nH]2)c(C)c1Br; assay: Activity of Thermus thermophilus HB8 MetRS by ATP:PPi exchange assay in presence of ATP
protein,measurement,setting,value
B1,Km,[1],1.7 µM
same,kcat,[1],0.54 s⁻¹
same,kcat/Km,[2],100000 M⁻¹ s⁻¹
same,kcat/Km,[3],320000 M⁻¹ s⁻¹
same,Km,[4],100 µM
same,kcat,[4],10 s⁻¹
same,kcat/Km,[5],17000 M⁻¹ s⁻¹
same,Km,[6],595 µM
B2,kcat/Km,[7],50000 M⁻¹ s⁻¹
same,Km,[8],220 µM
same,kcat,[8],11 s⁻¹
same,kcat/Km,[9],10000 M⁻¹ s⁻¹
same,kcat/Km,[10],44000 M⁻¹ s⁻¹
same,Km,[11],1140 µM
same,Km,[12],1.3 µM
same,kcat,[12],0.057 s⁻¹
B3,kcat/Km,[13],17000 M⁻¹ s⁻¹
same,Km,[14],25 µM
same,kcat,[14],14 s⁻¹
same,kcat/Km,[15],560000 M⁻¹ s⁻¹
same,Km,[16],0.93 µM
same,kcat,[16],0.023 s⁻¹
same,kcat/Km,[17],25000 M⁻¹ s⁻¹
same,Km,[18],820 µM
B4,Km,[19],1200 µM
same,Km,[20],250 µM
B5,Km,[21],18 µM
same,Km,[22],180 µM
